The record followed here is ChEMBL document CHEMBL1129978, “Effect of structural modification of enol-carboxamide-type nonsteroidal antiinflammatory drugs on COX-2/COX-1 selectivity” (J Med Chem, 1997).

Experiment [1] deals with T1, Prostaglandin G/H synthase 1 (Homo sapiens, UniProt P23219). As to the kind of experiment: Inhibition of human Prostaglandin G/H synthase 1 at 10 ug/mL expressed as mean percent inhibition of control PGE-2 production. An outline of the steps:
(§1)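 Human COX-1 and COX-2 genes expressed in a baculovirus system; microsomes prepared from High Five insect cells and used as the enzyme source. Activity read as PGE2 production. Each dose run in duplicate wells within each experiment, and values given as mean percent inhibition of control PGE2.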

Experiment [2] has as its target T1, Prostaglandin G/H synthase 1. The experiment is described as follows: Inhibition of human Prostaglandin G/H synthase 1 at 1 ug/mL expressed as mean percent inhibition of control PGE-2 production. An outline of the steps:
as §1

Experiment [3] shares this target. As to the kind of experiment: Inhibition of human Prostaglandin G/H synthase 1 at 0.1 ug/mL expressed as mean percent inhibition of control PGE-2 production. An outline of the steps:
as §1

T1 sequence (P23219 whole entry): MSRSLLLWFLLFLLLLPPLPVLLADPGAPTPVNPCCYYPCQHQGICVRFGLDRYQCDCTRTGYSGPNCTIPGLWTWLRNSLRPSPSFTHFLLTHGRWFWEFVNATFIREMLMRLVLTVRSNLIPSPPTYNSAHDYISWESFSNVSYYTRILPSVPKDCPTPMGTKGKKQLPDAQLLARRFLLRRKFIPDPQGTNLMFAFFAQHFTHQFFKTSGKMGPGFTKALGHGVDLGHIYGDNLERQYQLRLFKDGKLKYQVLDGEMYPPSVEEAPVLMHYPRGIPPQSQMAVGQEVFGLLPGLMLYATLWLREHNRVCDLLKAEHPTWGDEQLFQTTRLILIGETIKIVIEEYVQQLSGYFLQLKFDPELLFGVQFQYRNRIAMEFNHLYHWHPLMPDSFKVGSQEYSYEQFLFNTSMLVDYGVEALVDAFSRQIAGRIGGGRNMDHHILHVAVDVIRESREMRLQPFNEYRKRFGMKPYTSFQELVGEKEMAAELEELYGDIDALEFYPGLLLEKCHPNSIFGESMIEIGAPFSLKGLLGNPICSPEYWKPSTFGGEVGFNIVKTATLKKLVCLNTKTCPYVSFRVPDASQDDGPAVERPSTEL

For `Cc1cnc(N/C(O)=C2\C(=O)N(Cc3ccccc3)C(=O)c3ccc(Cl)cc32)s1`, the inhibition (commonly the relative decrease from the control value, in per cent) in experiment [1] came out at 83%; in experiment [2], 35%; in experiment [3], 8%.
In the same order, the values of `Cc1ccc2c(c1)/C(=C(\O)Nc1ccccc1)C(=O)N(C)C2=O` are 90%, 72% and 40%.
Take `CN1C(O)=C(C(=O)Nc2nccs2)c2c(ccc3ccccc23)S1(=O)=O`: the results for the inhibition in experiment [1], in experiment [2] and in experiment [3] were 93%, 57% and 24%, respectively.
For the molecule `CN1C(C(=O)Nc2ccccc2)=C(O)c2cc(Cl)ccc2S1(=O)=O`, the inhibition in experiment [1] is 17%; in experiment [2], 16%; in experiment [3], 15%.
For `Cc1ccc2c(c1)S(=O)(=O)N(C)C(C(=O)Nc1ccccc1)=C2O` the same measures were 28%, 28% and 2%.
As for `Cn1c(C(=O)Nc2ccccn2)c(O)c2ccccc2c1=O`, the inhibition was 19% in experiment [1] and -3% in experiment [2].
For `CCN1C(O)=C(C(=O)Nc2ccc(Cl)cc2Cl)c2cc(Cl)ccc2S1(=O)=O`, the inhibition in experiment [1] worked out at 99%; in experiment [2], 85%; in experiment [3] it was 36%.
For `CN1C(C(=O)Nc2ccccn2)=C(O)c2cc(F)ccc2S1(=O)=O` the same measures were 27%, 11% and 0%.
Consider `O=C1/C(=C(/O)Nc2ccc(Cl)cc2Cl)c2cc(Cl)ccc2C(=O)N1Cc1ccccc1`, for which the inhibition was found to be 100% in experiment [1], 84% in experiment [2] and 6% in experiment [3].
For `Cc1ccc2c(c1)S(=O)(=O)N(C)C(O)=C2C(=O)Nc1ccccc1Cl` the same measures were 97%, 98% and 63%.
For `COc1ccc2c(c1)S(=O)(=O)N(C)C(C(=O)Nc1ccccn1)=C2O` the same measures were 44%, 9% and -2%.
For `Cc1cnc(NC(=O)C2=C(O)c3cc(Cl)ccc3S(=O)(=O)N2C)s1` the same measures were 62%, 26% and 11%.
`Cc1cnc(NC(=O)C2=C(O)c3ccccc3S(=O)(=O)N2)s1`: the inhibition came to 41% in experiment [1], 18% in experiment [2] and 14% in experiment [3].
On to `Cc1cc2c(s1)S(=O)(=O)N(C)C(C(=O)Nc1nccs1)=C2O`, for which the inhibition is 5% in experiment [2] and 1% in experiment [3].
Take `CN1C(O)=C(C(=O)Nc2ccccn2)c2cc(Cl)ccc2S1(=O)=O`: the results for the inhibition in experiment [1] and in experiment [2] were 96% and 53%, respectively.
For the molecule `CN1C(C(=O)Nc2ccccn2)=C(O)c2c(c3cc(Cl)ccc3n2C)S1(=O)=O`, the inhibition in experiment [1] was determined as 90%; in experiment [2] it was 28%.
On to `CN1C(C(=O)Nc2nccs2)=C(O)c2ccccc2S1(=O)=O`, for which the figures for the inhibition in experiment [1] and in experiment [2] were 51% and 17%, respectively.
Regarding `Cc1ccc2c(c1)C(O)=C(C(=O)Nc1ccccn1)N(C)S2(=O)=O`, the inhibition is 5% in experiment [2] and -9% in experiment [3].
In the same order, the values of `CN1C(C(=O)Nc2ccccc2)=C(O)c2c(c3cc(Cl)ccc3n2C)S1(=O)=O` are 10% and 1%.
Turning to `CN1C(C(=O)Nc2ccccn2)=C(O)c2c(ccc3ccccc23)S1(=O)=O`, the inhibition is 25% in experiment [1] and -10% in experiment [2].
In the same order, the values of `CCn1c2c(c3ccccc31)S(=O)(=O)N(C)C(C(=O)Nc1nccs1)=C2O` are 81% and -1%.
Regarding `COc1ccc2c(c1)C(O)=C(C(=O)Nc1ncc(C)s1)N(C)S2(=O)=O`, the inhibition in experiment [3] is -1%.
`Cc1cnc(NC(=O)C2=C(O)c3ccccc3SC2(C)C)s1`: the inhibition in experiment [1] worked out at 16%; in experiment [2] it was 11%.
`CN1C(C(=O)Nc2ccccc2)=C(O)c2c(ccc3ccccc23)S1(=O)=O`: the inhibition in experiment [1] is 18%; in experiment [2], -5%.
